Source: the M2OR odorant receptor database

Columns and labels:
Conditions in all cases: stereoisomer not certain
UniProt Q8VF06 = target: UniProt Q8VF06
Outline: (§1)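 Transient luciferase assays in mammalian cell lines were common, though methods varied by source. The values come from published papers and their supplementary material, with extra details from the original authors when needed. Responsive refers to a measured signal the original authors judged statistically different from baseline, and non-responsive (inactive) to the remainder.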

UniProt Q8VF24 = target: T1, UniProt Q8VF24
T1 sequence (whole entry): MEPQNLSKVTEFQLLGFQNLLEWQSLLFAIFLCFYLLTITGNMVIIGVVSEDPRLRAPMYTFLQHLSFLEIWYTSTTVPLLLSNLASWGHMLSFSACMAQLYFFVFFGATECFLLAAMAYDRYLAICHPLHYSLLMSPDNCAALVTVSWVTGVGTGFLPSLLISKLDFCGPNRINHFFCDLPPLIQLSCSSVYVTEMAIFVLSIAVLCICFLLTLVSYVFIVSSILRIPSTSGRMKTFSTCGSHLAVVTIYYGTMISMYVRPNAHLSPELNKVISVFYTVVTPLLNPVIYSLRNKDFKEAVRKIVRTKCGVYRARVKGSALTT
Outline: as §1

UniProt Q8VF43 = target: T2, UniProt Q8VF43
T2 sequence (whole entry): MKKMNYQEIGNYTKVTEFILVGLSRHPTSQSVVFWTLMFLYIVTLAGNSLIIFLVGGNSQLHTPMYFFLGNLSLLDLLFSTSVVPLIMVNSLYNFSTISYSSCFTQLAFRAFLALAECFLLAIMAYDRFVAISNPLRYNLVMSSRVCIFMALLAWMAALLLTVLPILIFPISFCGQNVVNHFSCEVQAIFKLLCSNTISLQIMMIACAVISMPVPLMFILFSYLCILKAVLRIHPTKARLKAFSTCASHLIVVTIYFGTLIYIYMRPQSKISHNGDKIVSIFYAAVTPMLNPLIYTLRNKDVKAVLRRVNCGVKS
Outline: as §1

UniProt Q8VF44 = target: T3, UniProt Q8VF44
T3 sequence (whole entry): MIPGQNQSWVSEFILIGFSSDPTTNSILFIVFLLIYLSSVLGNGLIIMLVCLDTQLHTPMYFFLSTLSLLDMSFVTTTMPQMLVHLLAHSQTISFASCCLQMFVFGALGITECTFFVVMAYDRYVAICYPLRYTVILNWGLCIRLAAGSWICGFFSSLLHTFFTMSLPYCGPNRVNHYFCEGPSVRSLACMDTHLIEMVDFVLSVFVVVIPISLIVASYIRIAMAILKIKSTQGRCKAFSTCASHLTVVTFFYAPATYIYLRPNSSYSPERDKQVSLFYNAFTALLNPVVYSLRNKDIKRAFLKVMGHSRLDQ
Outline: as §1

UniProt Q8VF52 = target: T4, UniProt Q8VF52
T4 sequence (whole entry): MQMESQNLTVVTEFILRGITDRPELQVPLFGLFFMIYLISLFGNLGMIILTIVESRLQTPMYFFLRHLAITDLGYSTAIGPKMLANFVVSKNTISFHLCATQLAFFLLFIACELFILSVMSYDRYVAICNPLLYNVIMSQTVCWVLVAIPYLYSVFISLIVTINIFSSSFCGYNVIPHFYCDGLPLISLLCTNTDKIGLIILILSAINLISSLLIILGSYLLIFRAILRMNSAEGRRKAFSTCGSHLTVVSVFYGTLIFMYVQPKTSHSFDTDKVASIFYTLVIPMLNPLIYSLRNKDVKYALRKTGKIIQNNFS
Outline: as §1

UniProt Q8VFG6 = target: T5, UniProt Q8VFG6
T5 sequence (whole entry): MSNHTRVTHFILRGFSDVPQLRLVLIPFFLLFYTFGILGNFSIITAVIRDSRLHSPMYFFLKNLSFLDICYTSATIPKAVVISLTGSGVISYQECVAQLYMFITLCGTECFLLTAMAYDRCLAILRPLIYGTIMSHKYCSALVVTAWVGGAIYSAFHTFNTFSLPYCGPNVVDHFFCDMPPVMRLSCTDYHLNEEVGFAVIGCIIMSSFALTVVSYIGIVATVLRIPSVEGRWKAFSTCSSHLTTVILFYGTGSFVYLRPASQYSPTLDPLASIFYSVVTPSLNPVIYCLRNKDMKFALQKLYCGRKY
Outline: as §1

UniProt Q8VFM8 = target: T6, UniProt Q8VFM8
T6 sequence (whole entry): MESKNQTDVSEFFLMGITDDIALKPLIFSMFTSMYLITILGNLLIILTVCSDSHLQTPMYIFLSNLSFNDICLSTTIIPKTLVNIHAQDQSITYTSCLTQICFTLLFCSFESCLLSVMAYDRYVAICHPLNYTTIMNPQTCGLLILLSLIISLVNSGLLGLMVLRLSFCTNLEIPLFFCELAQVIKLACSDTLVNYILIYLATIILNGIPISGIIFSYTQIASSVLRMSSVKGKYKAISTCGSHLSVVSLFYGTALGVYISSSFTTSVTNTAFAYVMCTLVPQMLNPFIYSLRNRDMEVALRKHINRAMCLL
Outline: as §1

UniProt Q8VFP5 = target: T7, UniProt Q8VFP5
T7 sequence (whole entry): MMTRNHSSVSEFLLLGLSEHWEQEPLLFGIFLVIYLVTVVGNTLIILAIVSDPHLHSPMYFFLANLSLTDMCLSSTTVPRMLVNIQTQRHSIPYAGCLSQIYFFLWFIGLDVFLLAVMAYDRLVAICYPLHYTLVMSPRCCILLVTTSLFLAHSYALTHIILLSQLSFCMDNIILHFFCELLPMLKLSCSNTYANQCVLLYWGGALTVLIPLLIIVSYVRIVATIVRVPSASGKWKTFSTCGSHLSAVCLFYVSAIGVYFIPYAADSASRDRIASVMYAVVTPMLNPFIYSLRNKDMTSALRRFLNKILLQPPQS
Outline: as §1

UniProt Q8VFZ6 = target: T8, UniProt Q8VFZ6
T8 sequence (whole entry): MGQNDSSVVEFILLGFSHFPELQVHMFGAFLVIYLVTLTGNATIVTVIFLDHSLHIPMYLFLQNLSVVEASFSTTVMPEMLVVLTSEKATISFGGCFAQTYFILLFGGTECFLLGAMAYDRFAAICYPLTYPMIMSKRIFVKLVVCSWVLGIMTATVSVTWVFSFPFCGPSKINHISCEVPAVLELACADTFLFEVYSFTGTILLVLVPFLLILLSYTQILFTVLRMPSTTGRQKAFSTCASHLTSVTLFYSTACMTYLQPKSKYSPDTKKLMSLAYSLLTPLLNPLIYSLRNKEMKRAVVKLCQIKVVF
Outline: as §1

UniProt Q8VG01 = target: T9, UniProt Q8VG01
T9 sequence (whole entry): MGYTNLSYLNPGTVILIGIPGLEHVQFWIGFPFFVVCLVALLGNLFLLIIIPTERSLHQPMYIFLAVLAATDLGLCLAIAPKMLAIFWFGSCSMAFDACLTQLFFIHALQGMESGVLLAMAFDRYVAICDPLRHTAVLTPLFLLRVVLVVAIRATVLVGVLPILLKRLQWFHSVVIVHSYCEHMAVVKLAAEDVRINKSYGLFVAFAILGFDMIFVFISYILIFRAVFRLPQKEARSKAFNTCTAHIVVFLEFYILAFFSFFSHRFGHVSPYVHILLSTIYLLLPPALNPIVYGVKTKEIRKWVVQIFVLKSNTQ
Outline: as §1

UniProt Q8VG22 = target: T10, UniProt Q8VG22
T10 sequence (whole entry): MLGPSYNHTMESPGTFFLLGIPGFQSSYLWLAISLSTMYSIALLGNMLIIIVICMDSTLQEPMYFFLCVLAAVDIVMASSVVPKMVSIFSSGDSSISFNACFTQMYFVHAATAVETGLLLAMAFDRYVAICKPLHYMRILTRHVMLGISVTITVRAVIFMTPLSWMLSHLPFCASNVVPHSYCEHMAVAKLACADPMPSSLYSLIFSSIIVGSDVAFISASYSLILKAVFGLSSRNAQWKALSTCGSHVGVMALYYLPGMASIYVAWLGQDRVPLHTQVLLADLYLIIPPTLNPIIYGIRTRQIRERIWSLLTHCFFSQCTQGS
Outline: as §1

UniProt Q8VG26 = target: UniProt Q8VG26
Outline: as §1

UniProt Q8VF73 = target: UniProt Q8VF73
Outline: as §1

UniProt Q8VFB8 = target: UniProt Q8VFB8
Outline: as §1

UniProt Q8VFQ6 = target: UniProt Q8VFQ6
Outline: as §1

Measured: odorant receptor agonist call

Sequence of UniProt Q8VG26 (Q8VG26 as listed by the source): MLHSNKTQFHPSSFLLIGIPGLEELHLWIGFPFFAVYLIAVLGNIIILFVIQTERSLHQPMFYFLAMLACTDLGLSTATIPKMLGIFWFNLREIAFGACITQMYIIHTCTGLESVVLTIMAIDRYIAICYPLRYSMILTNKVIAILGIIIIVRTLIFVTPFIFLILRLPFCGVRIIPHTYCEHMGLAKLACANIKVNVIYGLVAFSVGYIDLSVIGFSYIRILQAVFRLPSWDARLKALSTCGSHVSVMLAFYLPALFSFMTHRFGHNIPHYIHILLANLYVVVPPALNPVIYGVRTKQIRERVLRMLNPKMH
Sequence of UniProt Q8VF06 (Q8VF06 as listed by the source): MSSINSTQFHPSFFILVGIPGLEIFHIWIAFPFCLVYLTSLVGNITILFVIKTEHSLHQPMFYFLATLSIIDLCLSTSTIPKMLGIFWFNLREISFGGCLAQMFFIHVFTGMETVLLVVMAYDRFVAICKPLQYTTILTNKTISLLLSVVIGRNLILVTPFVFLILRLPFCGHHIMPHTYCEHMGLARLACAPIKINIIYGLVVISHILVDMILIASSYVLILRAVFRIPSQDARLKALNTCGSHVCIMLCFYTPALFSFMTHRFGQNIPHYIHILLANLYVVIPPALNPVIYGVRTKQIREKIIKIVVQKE
Sequence of UniProt Q8VFQ6 (Q8VFQ6 as listed by the source): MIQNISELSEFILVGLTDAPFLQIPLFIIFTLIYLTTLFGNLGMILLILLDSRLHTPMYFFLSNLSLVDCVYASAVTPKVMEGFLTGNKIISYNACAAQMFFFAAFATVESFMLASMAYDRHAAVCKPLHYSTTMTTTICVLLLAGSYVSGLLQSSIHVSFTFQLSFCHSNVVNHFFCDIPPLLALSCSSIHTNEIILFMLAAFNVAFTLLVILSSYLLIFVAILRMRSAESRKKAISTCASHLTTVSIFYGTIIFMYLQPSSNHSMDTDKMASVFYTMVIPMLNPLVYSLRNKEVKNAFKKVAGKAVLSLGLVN
Sequence of UniProt Q8VFB8 (Q8VFB8 as listed by the source): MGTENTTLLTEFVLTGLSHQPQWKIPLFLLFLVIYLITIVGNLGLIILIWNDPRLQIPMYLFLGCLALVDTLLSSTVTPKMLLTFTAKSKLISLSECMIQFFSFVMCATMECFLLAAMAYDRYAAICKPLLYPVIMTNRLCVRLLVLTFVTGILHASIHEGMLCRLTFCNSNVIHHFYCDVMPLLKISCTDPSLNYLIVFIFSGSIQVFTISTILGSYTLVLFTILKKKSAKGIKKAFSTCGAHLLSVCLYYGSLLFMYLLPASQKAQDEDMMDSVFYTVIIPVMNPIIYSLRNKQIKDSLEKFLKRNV
Sequence of UniProt Q8VF73 (Q8VF73 as listed by the source): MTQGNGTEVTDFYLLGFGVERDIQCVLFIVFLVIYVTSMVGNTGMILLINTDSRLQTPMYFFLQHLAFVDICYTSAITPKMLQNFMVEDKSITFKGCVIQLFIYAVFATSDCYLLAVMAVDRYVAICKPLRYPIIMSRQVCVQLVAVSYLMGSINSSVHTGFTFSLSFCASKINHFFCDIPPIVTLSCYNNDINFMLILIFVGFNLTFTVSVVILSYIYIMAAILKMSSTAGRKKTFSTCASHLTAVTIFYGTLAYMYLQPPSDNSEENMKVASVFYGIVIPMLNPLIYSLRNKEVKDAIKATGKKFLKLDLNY

CCCCCCCCC(=O)O
active: UniProt Q8VF06
not listed: UniProt Q8VF73 | UniProt Q8VFB8 | UniProt Q8VFQ6
inactive: all other assays above

CCCCCCCCCCCO
active: UniProt Q8VF06
inactive: UniProt Q8VF43 | UniProt Q8VF52 | UniProt Q8VFM8 | UniProt Q8VFP5 | UniProt Q8VG01

O=C(O)CCCCCCCCCCCBr
active: UniProt Q8VF06

CCCCCCCC(=O)[O-].[H+]
active: UniProt Q8VF06 | UniProt Q8VG01
inactive: UniProt Q8VF24 | UniProt Q8VF44 | UniProt Q8VF52 | UniProt Q8VFG6 | UniProt Q8VFZ6 | UniProt Q8VG22 | UniProt Q8VG26

O=C1CCOc2ccccc21
active: UniProt Q8VF52 | UniProt Q8VF73 | UniProt Q8VFB8 | UniProt Q8VFG6 | UniProt Q8VG22
not listed: UniProt Q8VF06 | UniProt Q8VG26
inactive: all other assays above

CCCCCCCC(C)=O
not listed: UniProt Q8VF06 | UniProt Q8VG26 | UniProt Q8VF73 | UniProt Q8VFB8 | UniProt Q8VFQ6
inactive: all other assays above

CCCCCC=O
not listed: UniProt Q8VF06 | UniProt Q8VG26 | UniProt Q8VF73 | UniProt Q8VFB8 | UniProt Q8VFQ6
inactive: all other assays above

C=CCOC(=O)CCCCCC
not listed: UniProt Q8VF06 | UniProt Q8VG26 | UniProt Q8VF73 | UniProt Q8VFB8 | UniProt Q8VFQ6
inactive: all other assays above

O=C(O)CCCCCBr
inactive: UniProt Q8VF06 | UniProt Q8VF43 | UniProt Q8VF52 | UniProt Q8VFM8 | UniProt Q8VFP5
active: UniProt Q8VG01

CCCCC(=O)CC
not listed: UniProt Q8VF06 | UniProt Q8VG26 | UniProt Q8VF73 | UniProt Q8VFB8 | UniProt Q8VFQ6
inactive: all other assays above

CCCCCCCCO
active: UniProt Q8VFZ6
not listed: UniProt Q8VF73 | UniProt Q8VFB8 | UniProt Q8VFQ6
inactive: all other assays above
